Data published in ChEMBL document CHEMBL2057170, “Synthesis and binding properties of new selective ligands for the nucleobase opposite the AP site” (Bioorg Med Chem, 2012).

What was measured:
Format in all cases: nucleic-acid assay
Nucleic Acid [1] = assay: Binding affinity to DNA 5'-d GCG TAC AP CAT GCG-3' 3'-d CGC ATG T GTA CGC-5' assessed as melting temperature pretreated for 5 mins in presence of 50 mM NaCl
Procedure, shortened: (§1)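 UV thermal denaturation at 260 nm used 4 µM duplex (AP = THF) with or without 20 µM ligand in 10 mM HEPES-NaOH pH 7.0, 50 mM NaCl. Samples were preheated 5 min at 80 °C, then slowly cooled. Melts ran 20–80 °C at 1 °C/min. Tm came from non-linear fitting; ΔTm = Tm(+) − Tm(−).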

Nucleic Acid [2] = assay: Binding affinity to DNA 5'-d GCG TAC AP CAT GCG-3' 3'-d CGC ATG A GTA CGC-5' assessed as melting temperature pretreated for 5 mins in presence of 50 mM NaCl; procedure, shortened: as §1
Nucleic Acid [3] = assay: Binding affinity to DNA 5'-d GCG TAC AP CAT GCG-3' 3'-d CGC ATG C GTA CGC-5' assessed as melting temperature pretreated for 5 mins in presence of 50 mM NaCl; procedure, shortened: as §1
Nucleic Acid [4] = assay: Binding affinity to DNA 5'-d GCG TAC AP CAT GCG-3' 3'-d CGC ATG T GTA CGC-5' assessed as equilibrium association constant by SPR analysis in presence of 50 mM NaCl
Procedure, shortened: (§2)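 SPR on BIACORE3000. Hairpin duplexes carrying the AP site (THF) opposite X were 5'-biotin-labelled and immobilized in HBS-N (pH 7.4, 150 mM NaCl). Binding was run in 10 mM HEPES-NaOH pH 7.0 with 50 mM NaCl at 25 °C. Ligand 0.05–2.00 µM was injected at 20 µl/min for 300 s, then 120 s dissociation. Ka came from steady-state affinity analysis with a one-site fit.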

Nucleic Acid [5] = assay: Binding affinity to DNA 5'-d GCG TAC AP CAT GCG-3' 3'-d CGC ATG C GTA CGC-5' assessed as equilibrium association constant by SPR analysis in presence of 50 mM NaCl; procedure, shortened: as §2
Nucleic Acid [6] = assay: Binding affinity to DNA 5'-d GCG TAC AP CAT GCG-3' 3'-d CGC ATG G GTA CGC-5' assessed as melting temperature pretreated for 5 mins in presence of 50 mM NaCl; procedure, shortened: as §1
Nucleic Acid [7] = assay: Binding affinity to DNA 5'-d GCG TAC AP CAT GCG-3' 3'-d CGC ATG G GTA CGC-5' assessed as equilibrium association constant by SPR analysis in presence of 50 mM NaCl; procedure, shortened: as §2
Nucleic Acid [8] = assay: Binding affinity to DNA 5'-d GCG TAC AP CAT GCG-3' 3'-d CGC ATG A GTA CGC-5' assessed as equilibrium association constant by SPR analysis in presence of 50 mM NaCl; procedure, shortened: as §2
Nucleic Acid [9] = assay: Binding affinity to DNA 5'-d GCG TAC AP CAT GCG-3' 3'-d CGC ATG G GTA CGC-5' assessed as melting temperature pretreated for 5 mins in presence of 100 mM NaCl
Procedure, shortened: (§3)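 UV thermal denaturation at 260 nm used 4 µM duplex (AP = THF) with or without 20 µM ligand in 10 mM HEPES-NaOH pH 7.0, 100 mM NaCl. Samples were preheated 5 min at 80 °C, then slowly cooled. Melts ran 20–80 °C at 1 °C/min. Tm came from non-linear fitting; ΔTm = Tm(+) − Tm(−).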

Nucleic Acid [10] = assay: Binding affinity to DNA 5'-d GCG TAC AP CAT GCG-3' 3'-d CGC ATG A GTA CGC-5' assessed as melting temperature pretreated for 5 mins in presence of 100 mM NaCl; procedure, shortened: as §3
Nucleic Acid [11] = assay: Binding affinity to DNA 5'-d GCG TAC AP CAT GCG-3' 3'-d CGC ATG T GTA CGC-5' assessed as melting temperature pretreated for 5 mins in presence of 100 mM NaCl; procedure, shortened: as §3
Nucleic Acid [12] = assay: Binding affinity to DNA 5'-d GCG TAC AP CAT GCG-3' 3'-d CGC ATG C GTA CGC-5' assessed as melting temperature pretreated for 5 mins in presence of 100 mM NaCl; procedure, shortened: as §3

| Tm (Nucleic Acid [1]) [°C] | Tm (Nucleic Acid [2]) [°C] | Tm (Nucleic Acid [3]) [°C] | Ka (Nucleic Acid [4]) [×10⁶ /M] | Ka (Nucleic Acid [5]) [×10⁶ /M] | Tm (Nucleic Acid [6]) [°C] | Ka (Nucleic Acid [7]) [×10⁶ /M] | Ka (Nucleic Acid [8]) [×10⁶ /M] | Tm (Nucleic Acid [9]) [°C] | Tm (Nucleic Acid [10]) [°C] | Tm (Nucleic Acid [11]) [°C] | Tm (Nucleic Acid [12]) [°C] | Structure (SMILES) |
| --- | --- | --- | --- | --- | --- | --- | --- | --- | --- | --- | --- | --- |
| 35.5 | 39.2 | 33.8 | 0.053 | 0.063 | 37.8 | 0.043 | 0.222 | – | – | – | – | Cc1cn(CCCNCCCNCCCN)c(=O)[nH]c1=O |
| 32.4 | 35.2 | 32.6 | 0.001 | 0.002 | 40.5 | 0.039 | 0.002 | – | – | – | – | NCCCNCCCNCCCn1ccc(N)nc1=O |

Continued, compound first:

| Structure (SMILES) | Tm (Nucleic Acid [1]) [°C] | Tm (Nucleic Acid [2]) [°C] | Tm (Nucleic Acid [3]) [°C] | Ka (Nucleic Acid [4]) [×10⁶ /M] | Ka (Nucleic Acid [5]) [×10⁶ /M] | Tm (Nucleic Acid [6]) [°C] | Ka (Nucleic Acid [7]) [×10⁶ /M] | Ka (Nucleic Acid [8]) [×10⁶ /M] | Tm (Nucleic Acid [9]) [°C] | Tm (Nucleic Acid [10]) [°C] | Tm (Nucleic Acid [11]) [°C] | Tm (Nucleic Acid [12]) [°C] |
| --- | --- | --- | --- | --- | --- | --- | --- | --- | --- | --- | --- | --- |
| NCCCNCCCNCCCn1ccc(=O)[nH]c1=O | 33.9 | 39.1 | 32.1 | 0.027 | 0.022 | 36.4 | 0.001 | 0.045 | – | – | – | – |
| NCCCNCCCNCCCn1cnc2c(N)ncnc21 | – | – | – | 3.9 | 0.01 | – | 0.087 | 0.057 | 40.8 | 40.4 | 43.7 | 34.6 |
| NCCCNCCCN | – | – | – | < 0.001 | – | – | – | – | – | – | – | – |
| NCCCNCCCNCCCn1cnc2c(=O)[nH]c(N)nc21 | – | – | – | 0.08 | 6.3 | – | 0.047 | 0.016 | 40.9 | 40.4 | 38.1 | 40.8 |
